Results published in ChEMBL document CHEMBL4007444, “Development of New Benzenesulfonamides As Potent and Selective Nav1.7 Inhibitors for the Treatment of Pain” (J Med Chem, 2017).
Calls of active or inactive are those of the source. The rule behind the calls is not given here.

Assays:
[1] = molecular target: Sodium channel protein type 5 subunit alpha (Homo sapiens, UniProt Q14524); assay: Inhibition of recombinant human Nav1.5 expressed in HEK293 cells assessed as reduction in peak inward current at -50 mV holding potential measured after 600 secs by IonWorks Barracuda patch-clamp assay; type: cell-based
Sequence of Sodium channel protein type 5 subunit alpha (Q14524 whole entry): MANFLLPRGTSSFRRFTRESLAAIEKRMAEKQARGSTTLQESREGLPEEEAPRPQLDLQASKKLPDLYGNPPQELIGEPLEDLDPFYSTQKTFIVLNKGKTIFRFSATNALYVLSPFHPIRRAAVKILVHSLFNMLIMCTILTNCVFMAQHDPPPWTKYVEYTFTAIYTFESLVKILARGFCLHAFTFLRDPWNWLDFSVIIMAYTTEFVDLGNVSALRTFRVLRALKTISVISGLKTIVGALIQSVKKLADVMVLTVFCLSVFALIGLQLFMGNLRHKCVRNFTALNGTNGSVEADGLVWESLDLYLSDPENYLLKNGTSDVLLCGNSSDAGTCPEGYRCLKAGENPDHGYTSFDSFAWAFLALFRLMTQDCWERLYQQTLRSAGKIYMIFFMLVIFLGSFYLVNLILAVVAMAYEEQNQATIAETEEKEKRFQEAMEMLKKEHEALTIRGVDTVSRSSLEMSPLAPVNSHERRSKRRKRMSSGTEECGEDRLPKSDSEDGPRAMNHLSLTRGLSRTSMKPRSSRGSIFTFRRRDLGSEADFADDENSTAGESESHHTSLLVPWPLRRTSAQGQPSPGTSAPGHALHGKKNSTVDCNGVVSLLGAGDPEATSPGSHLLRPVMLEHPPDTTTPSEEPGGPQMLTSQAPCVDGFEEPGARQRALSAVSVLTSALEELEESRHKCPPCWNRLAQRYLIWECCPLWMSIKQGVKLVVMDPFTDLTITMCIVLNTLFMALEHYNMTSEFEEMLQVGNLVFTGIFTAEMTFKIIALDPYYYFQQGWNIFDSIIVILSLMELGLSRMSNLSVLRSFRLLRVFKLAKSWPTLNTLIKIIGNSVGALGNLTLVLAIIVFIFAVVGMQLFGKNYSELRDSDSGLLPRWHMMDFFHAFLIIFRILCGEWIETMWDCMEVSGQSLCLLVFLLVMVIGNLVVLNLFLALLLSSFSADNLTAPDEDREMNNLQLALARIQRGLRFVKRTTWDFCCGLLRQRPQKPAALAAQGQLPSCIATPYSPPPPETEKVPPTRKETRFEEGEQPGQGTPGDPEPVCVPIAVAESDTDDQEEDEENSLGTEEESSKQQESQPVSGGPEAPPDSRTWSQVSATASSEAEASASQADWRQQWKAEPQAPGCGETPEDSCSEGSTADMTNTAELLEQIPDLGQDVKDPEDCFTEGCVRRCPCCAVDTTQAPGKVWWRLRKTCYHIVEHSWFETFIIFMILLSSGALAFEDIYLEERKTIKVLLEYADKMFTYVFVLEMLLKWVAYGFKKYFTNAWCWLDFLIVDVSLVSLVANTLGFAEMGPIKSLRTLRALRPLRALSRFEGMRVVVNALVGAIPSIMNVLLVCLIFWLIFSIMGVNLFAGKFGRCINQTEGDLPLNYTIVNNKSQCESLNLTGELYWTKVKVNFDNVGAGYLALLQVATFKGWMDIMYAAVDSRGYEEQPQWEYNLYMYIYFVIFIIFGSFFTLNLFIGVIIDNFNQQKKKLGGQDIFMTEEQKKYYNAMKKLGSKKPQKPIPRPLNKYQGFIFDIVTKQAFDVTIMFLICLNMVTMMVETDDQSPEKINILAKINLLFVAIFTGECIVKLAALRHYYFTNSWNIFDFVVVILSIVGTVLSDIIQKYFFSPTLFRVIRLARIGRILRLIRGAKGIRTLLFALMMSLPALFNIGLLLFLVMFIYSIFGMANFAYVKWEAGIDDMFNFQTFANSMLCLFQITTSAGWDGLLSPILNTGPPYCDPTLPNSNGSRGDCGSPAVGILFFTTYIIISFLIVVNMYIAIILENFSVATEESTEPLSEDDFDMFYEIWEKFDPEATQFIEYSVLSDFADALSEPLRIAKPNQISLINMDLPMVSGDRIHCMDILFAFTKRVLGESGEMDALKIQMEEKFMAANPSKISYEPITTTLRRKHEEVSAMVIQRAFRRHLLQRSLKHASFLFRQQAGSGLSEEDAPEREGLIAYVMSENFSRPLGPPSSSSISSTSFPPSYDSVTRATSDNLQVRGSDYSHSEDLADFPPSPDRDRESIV
In short: (§1)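 HEK293 cells expressing the channel, measured by population patch clamp on IonWorks Barracuda. External solution (mM): 137 NaCl, 4 KCl, 1 MgCl2, 1.8 CaCl2, 10 HEPES, 10 glucose, pH 7.4. Internal: K-gluconate/KCl, pH 7.2. Compound incubated 600 s between pre- and post-compound reads. Nav1.7: held at -60 mV, 300 ms at -100 mV, then 20 ms test pulse to -20 mV. Nav1.5: held at -40/-50 mV, 300 ms at -100 mV, then step to -10 mV to inactivate.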

[2] = molecular target: T1, Sodium channel protein type 9 subunit alpha (Homo sapiens, UniProt Q15858); assay: Inhibition of recombinant human Nav1.7 expressed in HEK293 cells assessed as reduction in peak inward current at -60 mV holding potential measured after 600 secs by IonWorks Barracuda patch-clamp assay; type: cell-based
In short: as §1, with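 “Barracuda.” for “Barracuda. External solution (mM): 137 NaCl, 4 KCl, 1 MgCl2, 1.8 CaCl2, 10 HEPES, 10 glucose, pH 7.4.”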

[3] = molecular target: Sodium channel protein type 9 subunit alpha (Rattus norvegicus, UniProt O08562); assay: Inhibition of rat Nav1.7 assessed as reduction in peak inward current at -70 mV holding potential measured after 600 secs by manual patch clamp electrophysiology assay
In short: (§2)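 Whole-cell manual patch clamp of HEK293 cells stably expressing recombinant Nav1.7, holding potential -70 mV (partially inactivated state). Pipette solution (mM): 50 CsCl, 90 CsF, 10 NaF, 2 MgCl2, 10 EGTA, 10 HEPES, pH 7.2; electrode resistance 1-4 MOhm. Percent inhibition of peak inward current; IC50 from a Hill fit to the averaged data; mean ± SEM.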

[4] = system: Mus musculus; assay: Antinociceptive activity in CD-1 mouse assessed as reduction in formalin-stimulated paw flinching at 100 mg/kg, po administered 30 mins prior to formalin challenge measured up to 45 mins; type: functional, organism-based
In short: (§3)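 Male CD1 mice, oral dosing (10 mL/kg) of compound or vehicle before formalin; 20 μL of 5% formalin (w/v in saline) injected SC into the dorsal right hind paw, which carried a glued metal band, after 60 min acclimation in an individual chamber. Flinching counted automatically for 45 min: phase I is the first 5 min, phase II is 15-45 min. Mean ± SEM, n=10-14/group, ANOVA with Dunnett's test.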

[5] = system: Mus musculus; assay: Antinociceptive activity in CD-1 mouse assessed as reduction in formalin-stimulated paw flinching at 100 mg/kg, po administered prior to formalin challenge measured up to 5 mins
[6] = molecular target: T1, Sodium channel protein type 9 subunit alpha; assay: Inhibition of recombinant human Nav1.7 expressed in HEK293 cells assessed as reduction in peak inward current at -70 mV holding potential measured after 600 secs by manual patch clamp electrophysiology assay; type: cell-based
In short: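 Whole-cell manual patch clamp of HEK293 cells stably expressing recombinant human Nav1.7, held at -70 mV (partially inactivated state). The pipette solution (mM) was 50 CsCl, 90 CsF, 10 NaF, 2 MgCl₂, 10 EGTA and 10 HEPES, pH 7.2, with electrodes of 1-4 MOhm. Percent inhibition of peak inward current was calculated, and IC50 came from a Hill fit to averaged percent inhibition (mean ± S.E.M.).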

[7] = molecular target: T2, Sodium channel protein type 9 subunit alpha (Mus musculus, UniProt Q62205); assay: Inhibition of recombinant mouse Nav1.7 expressed in HEK293 cells assessed as reduction in peak inward current at -70 mV holding potential measured after 600 secs by manual patch clamp electrophysiology assay; type: cell-based; in short: as §2
T2 sequence (Q62205 whole entry): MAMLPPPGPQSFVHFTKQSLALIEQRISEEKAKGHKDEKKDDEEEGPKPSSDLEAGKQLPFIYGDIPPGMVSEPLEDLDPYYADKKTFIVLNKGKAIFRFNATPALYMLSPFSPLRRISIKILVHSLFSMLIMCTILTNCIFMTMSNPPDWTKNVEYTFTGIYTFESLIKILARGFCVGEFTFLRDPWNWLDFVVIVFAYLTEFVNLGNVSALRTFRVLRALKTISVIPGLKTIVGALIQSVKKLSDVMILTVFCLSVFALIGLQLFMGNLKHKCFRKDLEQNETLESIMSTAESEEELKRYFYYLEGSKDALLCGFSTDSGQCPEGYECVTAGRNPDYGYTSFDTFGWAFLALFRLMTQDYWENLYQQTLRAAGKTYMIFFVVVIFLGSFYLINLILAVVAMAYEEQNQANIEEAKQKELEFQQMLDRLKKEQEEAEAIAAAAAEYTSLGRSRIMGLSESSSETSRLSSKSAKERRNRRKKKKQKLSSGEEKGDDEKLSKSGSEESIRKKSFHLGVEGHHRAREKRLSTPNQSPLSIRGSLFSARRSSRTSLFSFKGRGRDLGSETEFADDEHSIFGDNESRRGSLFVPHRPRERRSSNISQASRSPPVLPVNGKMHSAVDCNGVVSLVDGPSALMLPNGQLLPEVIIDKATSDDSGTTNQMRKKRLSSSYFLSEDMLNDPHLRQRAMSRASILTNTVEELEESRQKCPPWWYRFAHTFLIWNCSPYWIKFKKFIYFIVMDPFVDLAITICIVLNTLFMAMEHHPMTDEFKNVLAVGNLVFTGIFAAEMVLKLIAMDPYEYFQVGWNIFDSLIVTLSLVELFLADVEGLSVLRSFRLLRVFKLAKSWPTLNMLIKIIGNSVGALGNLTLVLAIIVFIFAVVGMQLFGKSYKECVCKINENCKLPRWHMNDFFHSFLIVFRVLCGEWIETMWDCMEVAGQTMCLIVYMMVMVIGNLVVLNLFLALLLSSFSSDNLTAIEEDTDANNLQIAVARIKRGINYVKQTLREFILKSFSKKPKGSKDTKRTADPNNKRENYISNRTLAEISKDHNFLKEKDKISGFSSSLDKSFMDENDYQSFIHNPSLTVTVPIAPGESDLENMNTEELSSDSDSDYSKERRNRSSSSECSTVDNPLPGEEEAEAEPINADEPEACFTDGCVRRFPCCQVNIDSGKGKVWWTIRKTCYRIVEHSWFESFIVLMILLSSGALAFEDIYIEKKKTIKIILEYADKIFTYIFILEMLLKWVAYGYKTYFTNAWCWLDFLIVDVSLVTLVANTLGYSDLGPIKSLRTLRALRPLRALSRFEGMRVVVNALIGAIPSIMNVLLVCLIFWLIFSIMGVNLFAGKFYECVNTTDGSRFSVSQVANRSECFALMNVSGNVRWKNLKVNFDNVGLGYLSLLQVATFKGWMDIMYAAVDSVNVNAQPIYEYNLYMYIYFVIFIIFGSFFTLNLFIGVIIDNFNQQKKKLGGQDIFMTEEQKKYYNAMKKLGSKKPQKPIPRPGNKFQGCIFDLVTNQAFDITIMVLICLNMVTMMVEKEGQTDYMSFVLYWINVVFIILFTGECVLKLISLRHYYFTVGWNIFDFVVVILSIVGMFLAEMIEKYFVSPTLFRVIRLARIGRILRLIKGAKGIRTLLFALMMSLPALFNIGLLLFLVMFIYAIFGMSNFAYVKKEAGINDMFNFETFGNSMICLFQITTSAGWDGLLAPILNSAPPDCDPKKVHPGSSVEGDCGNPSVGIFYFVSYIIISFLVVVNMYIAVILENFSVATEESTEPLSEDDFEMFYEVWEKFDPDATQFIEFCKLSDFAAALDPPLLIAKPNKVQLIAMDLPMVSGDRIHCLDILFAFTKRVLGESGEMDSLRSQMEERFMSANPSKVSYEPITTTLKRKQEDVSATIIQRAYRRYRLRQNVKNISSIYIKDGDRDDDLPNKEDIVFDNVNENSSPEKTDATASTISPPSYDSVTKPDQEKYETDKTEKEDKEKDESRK

[8] = system: Plasma; assay: Free plasma concentration in CD-1 mouse at 100 mg/kg, po measured 60 mins post dosage; details: in vivo, 1 h
[9] = Fraction unbound in CD-1 mouse plasma; type: ADME, cell-free
[10] = molecular target: T1, Sodium channel protein type 9 subunit alpha; assay: Inhibition of recombinant human Nav1.7 expressed in HEK293 cells assessed as reduction in peak inward current at -120 mV holding potential by manual whole-cell patch-clamp assay
[11] = molecular target: T2, Sodium channel protein type 9 subunit alpha; assay: Inhibition of Nav1.7 in C57BL/6 mouse DRG neurons assessed as reduction in native TTX-S current amplitude by manual patch clamp electrophysiology assay
[12] = molecular target: Cytochrome P450 3A4 (Homo sapiens, UniProt P08684); assay: Inhibition of human CYP3A4 assessed as inhibition of dealkylation
Sequence of Cytochrome P450 3A4 (P08684 whole entry): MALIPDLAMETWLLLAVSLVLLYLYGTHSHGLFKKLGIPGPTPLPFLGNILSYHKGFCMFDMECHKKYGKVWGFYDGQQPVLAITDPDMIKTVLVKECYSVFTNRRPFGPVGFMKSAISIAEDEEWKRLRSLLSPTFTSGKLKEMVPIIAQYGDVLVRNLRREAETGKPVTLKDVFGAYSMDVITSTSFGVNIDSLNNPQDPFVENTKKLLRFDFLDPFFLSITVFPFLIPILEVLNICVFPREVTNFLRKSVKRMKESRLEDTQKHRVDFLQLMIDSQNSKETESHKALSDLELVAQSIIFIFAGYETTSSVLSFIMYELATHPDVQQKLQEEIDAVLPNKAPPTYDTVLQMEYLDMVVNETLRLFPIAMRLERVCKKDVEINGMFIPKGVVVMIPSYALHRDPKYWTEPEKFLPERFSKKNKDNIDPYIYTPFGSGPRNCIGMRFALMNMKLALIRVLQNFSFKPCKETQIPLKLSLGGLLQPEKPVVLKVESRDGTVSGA

[13] = Plasma concentration in CD-1 mouse at 30 mg/kg, po measured 75 mins post dosage; type: ADME, organism-based
[14] = Apparent permeability of the compound at pH 7.4 by PAMPA assay; type: physicochemical
[15] = system: Plasma; assay: Free plasma concentration in CD-1 mouse at 30 mg/kg, po measured 75 mins post dosage; type: ADME, organism-based; details: in vivo, 1.25 h
[16] = Apparent permeability of the compound at pH 5.5 by PAMPA assay; type: physicochemical
[17] = system: Mus musculus; assay: Antinociceptive activity in CD-1 mouse assessed as reduction in formalin-stimulated paw flinching at 30 mg/kg, po administered 30 mins prior to formalin challenge measured up to 45 mins; type: functional, organism-based; in short: as §3
[18] = Drug uptake in CD-1 mouse DRG neurons at 30 mg/kg, po measured 75 mins post dosage; type: ADME, organism-based, DRG neuron; details: read-out: Drug uptake
[19] = system: Mus musculus; assay: Antinociceptive activity in CD-1 mouse assessed as reduction in formalin-stimulated paw flinching at 60 mg/kg, po administered 30 mins prior to formalin challenge measured up to 45 mins; type: functional, organism-based; in short: as §3
[20] = system: Mus musculus; assay: Antinociceptive activity in CD-1 mouse assessed as reduction in formalin-stimulated paw flinching at 60 mg/kg, po administered 30 mins prior to formalin challenge measured up to 5 mins; type: functional, organism-based; in short: as §3
[21] = system: Plasma; assay: Free plasma concentration in CD-1 mouse at 60 mg/kg, po measured 60 mins post dosage; details: in vivo, 1 h

IC50 [2] | SMILES | IC50 [1] | other results
900 nM | O=S(=O)(Nc1ncns1)c1cc(F)c(OCC2(c3ccc(Cl)cc3)CCNCC2)cc1F |  | 
6 nM | N[C@H]1CC[C@@H](CNc2cc(F)c(S(=O)(=O)Nc3nccs3)cc2Cl)CC1 | 1900 nM | IC50 [3]: 12.3 nM; Activity [4]: inactive; Activity [5]: inactive; IC50 [6]: 4 nM; IC50 [7]: 7.5 nM; Cp(f) [8]: 320 nM; fraction unbound [9]: 0.08; IC50 [10]: 9400 nM; IC50 [11]: 6 nM
69 nM | O=S(=O)(Nc1nccs1)c1cc(Cl)c(NCC2CNCCO2)cc1F (racemic) | > 30000 nM | IC50 [12]: 20000 nM
78 nM | C[C@]1(CCOc2cc(F)c(S(=O)(=O)Nc3ncns3)cc2F)CC[C@@H](N)CC1 | > 30000 nM | 
264 nM | CN1CCCC(CNc2cc(F)c(S(=O)(=O)Nc3nccs3)cc2Cl)C1 (racemic) | > 30000 nM | 
57 nM | O=S(=O)(Nc1nccs1)c1cc(Cl)c(NC[C@@H]2CCCNC2)cc1F |  | IC50 [12]: 20000 nM
339 nM | O=S(=O)(Nc1nccs1)c1cc(Cl)c(NCC2CNC2)cc1F | > 30000 nM | 
49 nM | O=S(=O)(Nc1nccs1)c1cc(Cl)c(NC[C@H]2CCCNC2)cc1F | > 30000 nM | IC50 [12]: 20000 nM
15 nM | N[C@H]1CC[C@](CCOc2cc(F)c(S(=O)(=O)Nc3ncns3)cc2F)(c2ccccc2)CC1 | > 30000 nM | 
15 nM | O=S(=O)(Nc1ncns1)c1cc(Cl)c(NCCC2CCCCN2)cc1F (racemic) |  | 
27 nM | CN1C(C)(C)CC(Nc2cc(F)c(S(=O)(=O)Nc3nccs3)cc2Cl)CC1(C)C | > 30000 nM | IC50 [6]: 17 nM; IC50 [7]: 30 nM; concentration at 1.25 h [13]: 1100 nM; Papp [14]: 24.1 ×10⁻⁶ cm/s; fraction unbound [9]: 0.23; Cp(f) [15]: 280 nM; Papp [16]: 2.3 ×10⁻⁶ cm/s; IC50 [12]: 20000 nM; concentration at 1.25 h [18]: 1500 nM
207 nM | O=S(=O)(Nc1nccs1)c1cc(Cl)c(NC[C@@H]2CCCN(O)C2)cc1F |  | 
383 nM | C[C@]1(CCOc2cc(F)c(S(=O)(=O)Nc3ncns3)cc2F)CC[C@H](N)CC1 | > 30000 nM | 
186 nM | O=S(=O)(Nc1nccs1)c1cc(Cl)c(NC[C@H]2CCCN(O)C2)cc1F |  | 
14 nM | O=S(=O)(Nc1nccs1)c1cc(Cl)c(NCCC2CCNC2)cc1F (racemic) | > 30000 nM | 
324 nM | CC(=O)N1CCCC(CNc2cc(F)c(S(=O)(=O)Nc3nccs3)cc2Cl)C1 (racemic) | > 30000 nM | 
2 nM | O=S(=O)(Nc1ncns1)c1cc(F)c(OC[C@@H]2CNCC[C@H]2c2ccc(Cl)cc2)cc1F |  | 

Further lines, the compound ahead of its results:

SMILES | IC50 [2] | IC50 [1] | other results
N[C@H]1CC[C@](CCOc2cc(F)c(S(=O)(=O)Nc3ncns3)cc2F)(c2ccc(Cl)cc2)CC1 |  | > 30000 nM | 
O=S(=O)(Nc1ncns1)c1cc(F)c(OCCC2(c3ccc(Cl)cc3)CCNCC2)cc1F | 78 nM |  | 
N[C@H]1CC[C@@](CCNc2cc(F)c(S(=O)(=O)Nc3nccs3)cc2Cl)(c2ccccc2)CC1 |  | > 30000 nM | IC50 [12]: 9800 nM
N[C@H]1CC[C@@](CCOc2cc(F)c(S(=O)(=O)Nc3ncns3)cc2F)(c2ccccc2)CC1 | 473 nM | > 30000 nM | 
O=S(=O)(Nc1nccs1)c1cc(Cl)c(NCC2(CN3CCCC3)CC2)cc1F |  | 5100 nM | IC50 [6]: 12 nM; IC50 [7]: 51 nM; concentration at 1.25 h [13]: 1200 nM; Papp [14]: 94.9 ×10⁻⁶ cm/s; fraction unbound [9]: 0.2; Cp(f) [15]: 240 nM; Papp [16]: 4.7 ×10⁻⁶ cm/s; Activity [17]: Active; IC50 [12]: 20000 nM; concentration at 1.25 h [18]: 1500 nM
O=S(=O)(Nc1nccs1)c1cc(Cl)c(NCC23CCCN2CCC3)cc1F |  |  | Activity [19]: Active; Activity [20]: inactive; Cp(f) [21]: 1270 nM
N[C@H]1CC[C@@](CCOc2cc(F)c(S(=O)(=O)Nc3ncns3)cc2Cl)(c2ccccc2)CC1 |  | > 30000 nM | 
N[C@H]1CC[C@@](CCOc2cc(F)c(S(=O)(=O)Nc3ncns3)cc2F)(c2ccc(Cl)cc2)CC1 |  | > 30000 nM | 
N[C@H]1CC[C@](CCOc2cc(F)c(S(=O)(=O)Nc3ncns3)cc2Cl)(c2ccccc2)CC1 |  | > 30000 nM | 
N[C@H]1CC[C@](CCNc2cc(F)c(S(=O)(=O)Nc3nccs3)cc2Cl)(c2ccccc2)CC1 |  | > 30000 nM | IC50 [12]: 6700 nM
O=S(=O)(Nc1nccs1)c1cc(Cl)c(NCCC2CNC2)cc1F |  | > 30000 nM | 
CN[C@H]1CC[C@](CCOc2cc(F)c(S(=O)(=O)Nc3ncns3)cc2F)(c2ccccc2)CC1 |  | > 30000 nM | 
CN1CCC(CCNc2cc(F)c(S(=O)(=O)Nc3nccs3)cc2Cl)CC1 |  | > 30000 nM | 
O=S(=O)(Nc1nccs1)c1cc(Cl)c(NCCC2CCNCC2)cc1F |  | > 30000 nM | 
O=S(=O)(Nc1ncns1)c1cc(F)c(OCC[C@]2(c3ccccc3)CC[C@H](NC3CC3)CC2)cc1F |  | > 30000 nM | 
N[C@H]1CC[C@@H](CNc2cc(F)c(S(=O)(=O)Nc3ncns3)cc2Cl)CC1 |  | 2600 nM | IC50 [12]: 2300 nM
N[C@H]1CC[C@H](CNc2cc(F)c(S(=O)(=O)Nc3nccs3)cc2Cl)CC1 |  | > 30000 nM | 
O=S(=O)(Nc1ncns1)c1cc(F)c(OCC[C@]2(c3ccccc3)CC[C@@H](NC3CC3)CC2)cc1F |  | > 30000 nM | 
N[C@H]1CC[C@@H](CCNc2cc(F)c(S(=O)(=O)Nc3nccs3)cc2Cl)CC1 |  | 4900 nM | 
CN[C@H]1CC[C@@](CCOc2cc(F)c(S(=O)(=O)Nc3ncns3)cc2F)(c2ccccc2)CC1 |  | > 30000 nM | 
